Assay results published in ChEMBL document CHEMBL5512684 (J Med Chem, 2024).
Peptide text beside a SMILES is read from it.

What was measured:
[1] = target: T1, Neuronal acetylcholine receptor subunit alpha-7 (Homo sapiens, UniProt P36544); experiment: Antagonist activity at human alpha7 nAChR expressed in Xenopus laevis oocytes assessed as inhibition of Ach-induced response at -70 mV holding potential measured after 5 mins by two electrode voltage-clamp electrophysiology method; assay type: cell-based, Oocyte
T1 sequence (P36544 whole entry, the tested form may be a part): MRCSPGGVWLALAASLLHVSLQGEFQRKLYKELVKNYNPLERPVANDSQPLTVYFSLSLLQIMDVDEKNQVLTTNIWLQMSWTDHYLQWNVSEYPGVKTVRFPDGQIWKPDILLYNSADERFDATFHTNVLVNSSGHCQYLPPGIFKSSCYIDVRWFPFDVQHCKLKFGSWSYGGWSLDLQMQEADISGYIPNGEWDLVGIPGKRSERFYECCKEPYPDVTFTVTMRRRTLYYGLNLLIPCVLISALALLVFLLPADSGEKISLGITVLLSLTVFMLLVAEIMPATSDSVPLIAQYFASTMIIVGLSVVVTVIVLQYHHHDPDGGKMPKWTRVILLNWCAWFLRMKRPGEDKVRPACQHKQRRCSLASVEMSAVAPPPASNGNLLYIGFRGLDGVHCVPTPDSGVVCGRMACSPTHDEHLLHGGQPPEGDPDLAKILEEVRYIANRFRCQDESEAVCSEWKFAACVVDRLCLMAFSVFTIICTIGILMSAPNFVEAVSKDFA
How it was run: (§1)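 TEVC at −70 mV after 1–4 days, perfusion ~3 mL/min, saline pH 7.4 with BSA. ACh 3 mM for α10, 100 μM for α7. α7 pulses 500 ms, α10 1 s, every 60 s. Peptide perfused up to 1 μM, static 5-min bath above.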

[2] = target: Neuronal acetylcholine receptor; alpha9/alpha10 (Homo sapiens, UniProt Q9GZZ6+Q9UGM1); experiment: Antagonist activity at human alpha9alpha10 nAChR expressed in Xenopus laevis oocytes assessed as inhibition of Ach-induced response at -70 mV holding potential measured after 5 mins by two electrode voltage-clamp electrophysiology method; assay type: cell-based, Oocyte
Sequence of Neuronal acetylcholine receptor; alpha9/alpha10 (Q9UGM1 whole entry): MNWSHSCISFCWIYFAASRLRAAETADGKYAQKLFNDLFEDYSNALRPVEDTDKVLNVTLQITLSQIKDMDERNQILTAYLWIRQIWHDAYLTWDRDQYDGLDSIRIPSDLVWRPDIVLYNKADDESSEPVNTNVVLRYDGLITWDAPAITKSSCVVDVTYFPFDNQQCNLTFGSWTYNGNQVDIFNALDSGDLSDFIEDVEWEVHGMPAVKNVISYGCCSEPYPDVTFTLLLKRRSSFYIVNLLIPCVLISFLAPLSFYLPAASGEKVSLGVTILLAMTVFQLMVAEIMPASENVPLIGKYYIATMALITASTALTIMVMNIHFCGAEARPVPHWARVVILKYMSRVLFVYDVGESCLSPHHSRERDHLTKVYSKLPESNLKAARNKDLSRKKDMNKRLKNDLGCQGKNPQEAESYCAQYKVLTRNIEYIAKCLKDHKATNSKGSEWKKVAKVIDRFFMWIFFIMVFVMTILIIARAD
Sequence of Neuronal acetylcholine receptor; alpha9/alpha10 (Q9GZZ6 whole entry): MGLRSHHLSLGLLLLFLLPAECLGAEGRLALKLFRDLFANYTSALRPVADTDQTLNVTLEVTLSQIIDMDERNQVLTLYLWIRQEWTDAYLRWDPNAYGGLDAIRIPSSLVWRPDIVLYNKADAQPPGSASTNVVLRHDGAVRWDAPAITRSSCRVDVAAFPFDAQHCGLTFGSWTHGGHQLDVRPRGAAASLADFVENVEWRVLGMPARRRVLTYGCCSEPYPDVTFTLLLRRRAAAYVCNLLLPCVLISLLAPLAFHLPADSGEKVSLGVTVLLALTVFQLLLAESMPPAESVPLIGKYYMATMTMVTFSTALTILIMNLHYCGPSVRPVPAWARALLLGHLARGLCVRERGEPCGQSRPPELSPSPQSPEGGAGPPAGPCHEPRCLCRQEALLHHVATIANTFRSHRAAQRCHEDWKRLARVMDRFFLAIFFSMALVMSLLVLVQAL

[3] = target: T1, Neuronal acetylcholine receptor subunit alpha-7; experiment: (§2) Antagonist activity at human alpha7 nAChR expressed in Xenopus laevis oocytes assessed as inhibition of Ach-induced response by measuring residual activity at 10 uM at -70 mV holding potential measured after 5 mins by two electrode voltage-clamp electrophysiology method relative to control; assay type: cell-based; conditions: Oocyte
How it was run: (§3)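 Single-point test at 10 μM peptide, applied for 5 min in a static bath to oocytes under TEVC at −70 mV. ACh 100 μM (α7, α9, α9α10) or 3 mM (α10), pulsed every 60 s. The ACh response was normalized to the response after a 5-min bath application of control saline.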

[4] = target: T2, Neuronal acetylcholine receptor; alpha9/alpha10 (Homo sapiens) (UniProt Q9UGM1+Q9GZZ6); experiment: (§4) Antagonist activity at human alpha9alpha10 nAChR expressed in Xenopus laevis oocytes assessed as inhibition of Ach-induced response by measuring residual activity at 10 uM at -70 mV holding potential measured after 5 mins by two electrode voltage-clamp electrophysiology method relative to control; assay type: cell-based; conditions: Oocyte; how it was run: as §3
[5] = target: T1, Neuronal acetylcholine receptor subunit alpha-7; experiment: as §2, with “assessed as” for “by measuring”, “potential preincubated for 5 mins followed by peptide washout and” for “potential”, “15” for “5”, “(reference value: 30 +/- 9%)” for “relative to control”; assay type: cell-based; conditions: Oocyte
How it was run: (§5)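 Recovery of ACh-evoked responses was then followed during peptide washout for 15 min. Values are given as percent of control responses.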

[6] = target: T2, Neuronal acetylcholine receptor; alpha9/alpha10 (Homo sapiens); experiment: as §4, with “assessed as” for “by measuring”, “potential preincubated for 5 mins followed by peptide washout and” for “potential”, “15” for “5”, “(reference value: 3 +/- 2%)” for “relative to control”; assay type: cell-based; conditions: Oocyte; how it was run: as §5
[7] = target: T1, Neuronal acetylcholine receptor subunit alpha-7; experiment: as §2, with “assessed as” for “by measuring”, “potential preincubated for 5 mins followed by peptide washout and” for “potential”, “15” for “5”, “(reference value: 0.5 +/- 0.2%)” for “relative to control”; assay type: cell-based; conditions: Oocyte; how it was run: as §5
[8] = target: T2, Neuronal acetylcholine receptor; alpha9/alpha10 (Homo sapiens); experiment: as §4, with “assessed as” for “by measuring”, “potential preincubated for 5 mins followed by peptide washout and” for “potential”, “15” for “5”, “(reference value: 0.5%)” for “relative to control”; assay type: cell-based; conditions: Oocyte, filed as antagonist; how it was run: as §5
[9] = target: Neuronal acetylcholine receptor; alpha3/beta2 (Homo sapiens, UniProt P17787+P32297); experiment: Antagonist activity at human alpha3beta2 nAChR expressed in Xenopus laevis oocytes assessed as inhibition of Ach-induced response at -70 mV holding potential measured after 5 mins by two electrode voltage-clamp electrophysiology method; assay type: cell-based, Oocyte
Sequence of Neuronal acetylcholine receptor; alpha3/beta2 (P17787 whole entry, the tested form may be a part): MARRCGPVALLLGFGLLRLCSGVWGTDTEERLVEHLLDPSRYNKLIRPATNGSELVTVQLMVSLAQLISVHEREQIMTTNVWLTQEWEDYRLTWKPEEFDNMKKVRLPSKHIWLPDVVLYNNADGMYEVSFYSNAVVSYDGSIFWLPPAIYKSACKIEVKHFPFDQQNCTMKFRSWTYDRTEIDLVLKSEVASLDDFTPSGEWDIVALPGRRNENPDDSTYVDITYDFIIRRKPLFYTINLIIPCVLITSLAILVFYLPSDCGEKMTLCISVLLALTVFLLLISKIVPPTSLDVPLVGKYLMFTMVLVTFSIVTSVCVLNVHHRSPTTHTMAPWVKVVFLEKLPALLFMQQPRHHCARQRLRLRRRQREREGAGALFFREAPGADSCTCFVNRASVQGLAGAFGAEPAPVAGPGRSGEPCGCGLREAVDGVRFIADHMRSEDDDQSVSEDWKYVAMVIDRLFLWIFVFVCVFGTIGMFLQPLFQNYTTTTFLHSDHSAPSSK
Sequence of Neuronal acetylcholine receptor; alpha3/beta2 (P32297 whole entry, the tested form may be a part): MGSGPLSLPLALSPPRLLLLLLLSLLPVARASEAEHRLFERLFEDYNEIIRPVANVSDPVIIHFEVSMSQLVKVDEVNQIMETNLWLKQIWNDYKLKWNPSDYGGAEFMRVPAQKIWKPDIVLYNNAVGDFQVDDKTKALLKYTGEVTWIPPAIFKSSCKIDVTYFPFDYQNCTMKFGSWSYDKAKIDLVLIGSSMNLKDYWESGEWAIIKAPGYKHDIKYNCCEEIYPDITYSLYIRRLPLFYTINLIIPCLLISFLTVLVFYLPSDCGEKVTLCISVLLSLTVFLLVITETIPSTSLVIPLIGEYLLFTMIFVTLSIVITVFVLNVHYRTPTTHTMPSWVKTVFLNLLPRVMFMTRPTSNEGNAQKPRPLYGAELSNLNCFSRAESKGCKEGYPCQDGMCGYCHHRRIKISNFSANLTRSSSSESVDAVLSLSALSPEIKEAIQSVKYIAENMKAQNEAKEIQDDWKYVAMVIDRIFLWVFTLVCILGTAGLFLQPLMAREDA
How it was run: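 Oocytes expressing human α3β2 nAChRs were clamped at −70 mV by TEVC 1–4 days after cRNA injection and gravity-perfused with HEPES-buffered saline, pH 7.4. ACh was pulsed every 60 s until responses were stable. Peptide was perfused up to 1 μM, or given as a 5-min static bath above 1 μM. Responses were normalized to control ACh responses.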

[10] = target: T3, Neuronal acetylcholine receptor subunit alpha-9 (Homo sapiens, UniProt Q9UGM1); experiment: Antagonist activity at human alpha9 nAChR expressed in Xenopus laevis oocytes assessed as inhibition of Ach-induced response at -70 mV holding potential measured after 5 mins by two electrode voltage-clamp electrophysiology method; assay type: cell-based, Oocyte
T3 sequence (Q9UGM1 whole entry, the tested form may be a part): as the sequence (Q9UGM1 whole entry) above
How it was run: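 Human α9 or α9α10 cRNA in stage IV–V oocytes kept at 16 °C; α9-only oocytes incubated with 5 mM choline. TEVC at −70 mV, 1–4 days post-injection. 1 s pulses of 100 μM ACh every 60 s until responses were stable. Peptide perfused (≤1 μM) and responses normalized to the mean of three control responses. Above 1 μM, 5-min static bath normalized to a 5-min control-saline bath.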

[11] = target: T4, Neuronal acetylcholine receptor subunit alpha-10 (Homo sapiens, UniProt Q9GZZ6); experiment: Antagonist activity at human alpha10 nAChR expressed in Xenopus laevis oocytes assessed as inhibition of Ach-induced response at -70 mV holding potential measured after 5 mins by two electrode voltage-clamp electrophysiology method; assay type: cell-based, Oocyte; how it was run: as §1
T4 sequence (Q9GZZ6 whole entry): as the sequence (Q9GZZ6 whole entry) above

[12] = target: T3, Neuronal acetylcholine receptor subunit alpha-9; experiment: Antagonist activity at human alpha9 nAChR expressed in Xenopus laevis oocytes assessed as inhibition of Ach-induced response by measuring residual activity at 10 uM at -70 mV holding potential measured after 5 mins by two electrode voltage-clamp electrophysiology method relative to control; assay type: cell-based; conditions: Oocyte; how it was run: as §3
[13] = target: T4, Neuronal acetylcholine receptor subunit alpha-10; experiment: Antagonist activity at human alpha10 nAChR expressed in Xenopus laevis oocytes assessed as inhibition of Ach-induced response by measuring residual activity at 10 uM at -70 mV holding potential measured after 5 mins by two electrode voltage-clamp electrophysiology method relative to control; assay type: cell-based; conditions: Oocyte; how it was run: as §3
Homo sapiens [14] = species: Homo sapiens; experiment: (§6) Selectivity index, ratio of IC50 for antagonist activity at human alpha7 nAChR expressed in Xenopus laevis oocytes assessed as inhibition of Ach-induced response to IC50 for antagonist activity at human alpha3beta2 nAChR expressed in Xenopus laevis oocytes assessed as inhibition of Ach-induced response; assay type: cell-based
Homo sapiens [15] = species: Homo sapiens; experiment: as §6, with “alpha9” for “alpha7”; assay type: cell-based
Homo sapiens [16] = species: Homo sapiens; experiment: as §6, with “alpha10” for “alpha7”; assay type: cell-based
Homo sapiens [17] = species: Homo sapiens; experiment: as §6, with “alpha9alpha10” for “alpha7”; assay type: cell-based

Compound	IC50 [1]	IC50 [2]	Activity ([3]; filed as antagonist)	Activity ([4]; filed as antagonist)	further results
C[C@H](NC(=O)[C@H](CCCNC(=N)N)NC(=O)[C@H](CCCNC(=N)N)NC(=O)[C@H](Cc1c[nH]cn1)NC(=O)[C@H](CO)NC(=O)[C@H](CS)NC(=O)[C@H](C)NC(=O)[C@@H]1CCCN1C(=O)[C@H](Cc1c[nH]cn1)NC(=O)[C@H](CO)NC(=O)[C@H](CS)NC(=O)[C@H](CS)NC(=O)CN)C(=O)N[C@@H](CCCNC(=N)N)C(=O)N[C@@H](CO)C(=O)N[C@@H](CS)C(=O)O (H-GCCSHPACSHRRARSC-OH)	10.1 µM	1290 nM	46%	6%	
C[C@H](NC(=O)[C@H](CCCNC(=N)N)NC(=O)[C@H](CCCNC(=N)N)NC(=O)[C@@H]1CCCN1C(=O)[C@H](CO)NC(=O)[C@H](CS)NC(=O)[C@H](C)NC(=O)[C@@H]1CCCN1C(=O)[C@H](Cc1c[nH]cn1)NC(=O)[C@H](CO)NC(=O)[C@H](CS)NC(=O)[C@H](CS)NC(=O)CN)C(=O)N[C@@H](CCCNC(=N)N)C(=O)N[C@@H](CO)C(=O)N[C@@H](CS)C(=O)O (H-GCCSHPACSPRRARSC-OH)	2.12 µM	1120 nM	16%	10%	Activity [5]: 97%; Activity [6]: 99%
C[C@H](NC(=O)[C@H](CCCNC(=N)N)NC(=O)[C@H](CCCNC(=N)N)NC(=O)[C@H](CCCNC(=N)N)NC(=O)[C@H](CO)NC(=O)[C@H](CS)NC(=O)[C@H](C)NC(=O)[C@@H]1CCCN1C(=O)[C@H](Cc1c[nH]cn1)NC(=O)[C@H](CO)NC(=O)[C@H](CS)NC(=O)[C@H](CS)NC(=O)CN)C(=O)N[C@@H](CCCNC(=N)N)C(=O)N[C@@H](CO)C(=O)N[C@@H](CS)C(=O)O (H-GCCSHPACSRRRARSC-OH)	0.177 µM	98.1 nM	1.4%	1%	Activity [7]: 99%; Activity [8]: 21%
C[C@H](NC(=O)[C@H](CCCNC(=N)N)NC(=O)[C@H](CO)NC(=O)[C@@H]1CCCN1C(=O)[C@H](CO)NC(=O)[C@H](CS)NC(=O)[C@H](C)NC(=O)[C@@H]1CCCN1C(=O)[C@H](Cc1c[nH]cn1)NC(=O)[C@H](CO)NC(=O)[C@H](CS)NC(=O)[C@H](CS)NC(=O)CN)C(=O)N[C@@H](CO)C(=O)N[C@@H](CO)C(=O)N[C@@H](CS)C(=O)O (H-GCCSHPACSPSRASSC-OH)	> 10 µM				
C[C@H](NC(=O)[C@H](CCCNC(=N)N)NC(=O)[C@H](CCCNC(=N)N)NC(=O)[C@H](Cc1c[nH]cn1)NC(=O)[C@H](CO)NC(=O)[C@H](CCCCN)NC(=O)[C@H](CS)NC(=O)[C@H](C)NC(=O)[C@@H]1CCCN1C(=O)[C@H](Cc1c[nH]cn1)NC(=O)[C@H](CO)NC(=O)[C@H](CS)NC(=O)[C@H](CS)NC(=O)CN)C(=O)N[C@@H](CCCNC(=N)N)C(=O)N[C@@H](CS)C(=O)O (H-GCCSHPACKSHRRARC-OH)	1.89 µM	133 nM	13%	0.7%	
CC[C@H](C)[C@H](NC(=O)[C@H](CCC(=O)O)NC(=O)[C@@H]1CCCN1C(=O)[C@H](Cc1c[nH]cn1)NC(=O)[C@H](CC(=O)O)NC(=O)[C@@H](NC(=O)[C@H](CC(N)=O)NC(=O)[C@H](CS)NC(=O)[C@H](C)NC(=O)[C@@H]1CCCN1C(=O)[C@H](Cc1c[nH]cn1)NC(=O)[C@H](CO)NC(=O)[C@H](CS)NC(=O)[C@H](CS)NC(=O)CN)C(C)C)C(=O)N[C@@H](CS)C(=O)O	> 10 µM	> 10000 nM			IC50 [9]: 25.4 nM; IC50 [10]: > 10 µM; IC50 [11]: > 10 µM; Activity [3]: 81%; Activity [12]: 91%; Activity [13]: 74%; Activity [4]: 103%; Ratio IC50 (Homo sapiens [14]): > 400; Ratio IC50 (Homo sapiens [15]): > 400; Ratio IC50 (Homo sapiens [16]): > 400; Ratio IC50 (Homo sapiens [17]): > 400
C[C@H](NC(=O)[C@H](CCCNC(=N)N)NC(=O)[C@H](CO)NC(=O)[C@H](CCCNC(=N)N)NC(=O)[C@H](CO)NC(=O)[C@H](CS)NC(=O)[C@H](C)NC(=O)[C@@H]1CCCN1C(=O)[C@H](Cc1c[nH]cn1)NC(=O)[C@H](CO)NC(=O)[C@H](CS)NC(=O)[C@H](CS)NC(=O)CN)C(=O)N[C@@H](CO)C(=O)N[C@@H](CO)C(=O)N[C@@H](CS)C(=O)O (H-GCCSHPACSRSRASSC-OH)	5.4 µM	> 10000 nM			
